This note sets out measurements from ChEMBL document CHEMBL1125319, “Synthesis and hypoglycemic activity of substituted 8-(1-piperazinyl)imidazo[1,2-a]pyrazines” (J Med Chem, 1992).

Calls of active or inactive are those of the source. No cut-off for these calls is given here.

Assay [1] in a line: Binding affinity against Alpha-1 adrenergic receptor of calf cerebral cortex homogenates using [3H]prazosin. The format is tissue-based, Bos taurus.
Assay [2] in a line: Hypoglycemic potency relative to MTP-1403. Type of assay: functional. An outline of the steps:
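ob/ob insulin-resistant hyperglycemic mice on lab chow with free water. Graded oral doses given to groups of 5 mice; glucose load 2 g/kg sc 30 min after dosing, orbital sinus bleed 30 min after the load. Blood glucose compared with a reference standard by parallel-line bioassay, giving potency relative to the standard.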

Assay [3] deals with Mus musculus. The experiment in a line: Ability to lower blood glucose in insulin-resistant hyperglycemic ob/ob mice after 30 mg/kg p.o. administration. The format is functional. The note with it: route oral.
Assay [4] has as its target T1, Alpha-2A adrenergic receptor (Bos taurus, UniProt Q28838).
T1 sequence (Q28838 whole entry): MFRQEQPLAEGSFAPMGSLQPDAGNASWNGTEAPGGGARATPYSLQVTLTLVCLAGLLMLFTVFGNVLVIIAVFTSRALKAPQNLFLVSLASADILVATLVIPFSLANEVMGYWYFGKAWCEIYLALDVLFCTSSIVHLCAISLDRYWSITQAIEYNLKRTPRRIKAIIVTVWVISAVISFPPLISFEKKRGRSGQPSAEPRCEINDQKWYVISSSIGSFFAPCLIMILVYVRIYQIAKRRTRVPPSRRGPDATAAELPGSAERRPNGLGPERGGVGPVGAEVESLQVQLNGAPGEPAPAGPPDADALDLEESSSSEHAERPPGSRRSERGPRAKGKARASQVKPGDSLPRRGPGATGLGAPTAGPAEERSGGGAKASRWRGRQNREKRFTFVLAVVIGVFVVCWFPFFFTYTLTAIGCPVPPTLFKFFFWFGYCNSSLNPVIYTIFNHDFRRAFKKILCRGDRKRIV
The experiment in a line: Binding affinity at Alpha-2 adrenergic receptor in calf cerebral cortex homogenates by [3H]clonidine displacement. Type of assay: tissue-based.

Assay [5] has as its target T2, Beta-1 adrenergic receptor (Cavia porcellus, UniProt B0FL73).
Assay [6] concerns the target Beta-2 adrenergic receptor (Cavia porcellus, UniProt Q8K4Z4).
The target in assay [7] is T3, Alpha-1A adrenergic receptor (Bos taurus) (UniProt P18130).
T3 sequence (whole entry): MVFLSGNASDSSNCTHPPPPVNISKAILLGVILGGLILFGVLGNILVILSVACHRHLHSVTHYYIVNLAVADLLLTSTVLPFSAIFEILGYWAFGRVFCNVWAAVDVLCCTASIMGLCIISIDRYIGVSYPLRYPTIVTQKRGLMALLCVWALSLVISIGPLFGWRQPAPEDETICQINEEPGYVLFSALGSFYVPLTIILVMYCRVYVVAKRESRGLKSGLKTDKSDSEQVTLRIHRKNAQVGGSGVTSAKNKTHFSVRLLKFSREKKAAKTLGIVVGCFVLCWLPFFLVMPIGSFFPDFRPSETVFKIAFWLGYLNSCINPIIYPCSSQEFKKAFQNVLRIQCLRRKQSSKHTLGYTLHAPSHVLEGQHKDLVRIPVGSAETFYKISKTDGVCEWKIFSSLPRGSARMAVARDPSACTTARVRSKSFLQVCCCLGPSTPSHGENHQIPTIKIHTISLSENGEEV
The experiment in a line: Inhibition of binding of [3H]prazosin to Alpha-1 adrenergic receptor in calf cerebral cortex homogenates at 10000 nM. Type of assay: tissue-based.

The test system of assay [8] is Mus musculus. As to the kind of experiment: Compound was evaluated for its ability to lower blood glucose in insulin-resistant hyperglycemic ob/ob mice after peroral administration of 30 mg/kg single dose; NA= not active. Also on record: dose 30 mg/kg. To be noted: at 30 mg/kg. Type of assay: functional, organism-based.
In assay [9] the target is T4, Alpha-1A adrenergic receptor (Bos taurus, UniProt P18130).
T4 sequence (P18130 whole entry): T3 sequence (whole entry)
The experiment in a line: Binding affinity against alpha-1 adrenergic receptor was determined in calf cerebral cortex homogenates using [3H]prazosin as radioligand. Type of assay: tissue-based.

The target in assay [10] is T2, Beta-1 adrenergic receptor. As to the kind of experiment: Binding affinity against Beta-1 adrenergic receptor was measured using [125I]CYP as radioligand; NB= not bound.

Sequence of Beta-2 adrenergic receptor (Q8K4Z4 whole entry): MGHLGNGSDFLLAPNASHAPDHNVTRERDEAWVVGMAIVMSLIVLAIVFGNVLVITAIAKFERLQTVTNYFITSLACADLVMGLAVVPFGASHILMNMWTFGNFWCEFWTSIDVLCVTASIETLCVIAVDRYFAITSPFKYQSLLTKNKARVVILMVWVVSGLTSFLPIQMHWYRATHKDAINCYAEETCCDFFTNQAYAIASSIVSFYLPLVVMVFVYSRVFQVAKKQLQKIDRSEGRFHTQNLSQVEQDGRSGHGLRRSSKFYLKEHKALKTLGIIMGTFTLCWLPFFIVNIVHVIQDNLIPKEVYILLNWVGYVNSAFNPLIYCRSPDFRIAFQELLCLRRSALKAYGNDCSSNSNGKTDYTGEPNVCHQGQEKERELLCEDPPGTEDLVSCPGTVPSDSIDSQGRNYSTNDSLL
T2 sequence (B0FL73 whole entry): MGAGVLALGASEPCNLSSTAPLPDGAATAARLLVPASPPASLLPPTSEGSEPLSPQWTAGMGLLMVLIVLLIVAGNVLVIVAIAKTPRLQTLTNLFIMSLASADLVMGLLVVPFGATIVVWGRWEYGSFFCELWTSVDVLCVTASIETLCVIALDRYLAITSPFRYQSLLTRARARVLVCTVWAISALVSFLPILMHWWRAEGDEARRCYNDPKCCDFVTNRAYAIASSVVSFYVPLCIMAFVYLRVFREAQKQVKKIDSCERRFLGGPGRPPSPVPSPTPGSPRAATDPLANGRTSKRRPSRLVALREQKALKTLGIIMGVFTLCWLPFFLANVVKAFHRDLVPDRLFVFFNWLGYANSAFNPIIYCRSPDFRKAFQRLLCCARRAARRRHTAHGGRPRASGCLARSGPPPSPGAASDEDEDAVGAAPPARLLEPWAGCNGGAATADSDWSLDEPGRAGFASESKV

Broadly, the Ki is a measure of affinity in units of concentration, obtained from inhibition or displacement. Low readings indicate a stronger hold on the target, high ones a looser hold on the target. Turning to `Cc1cnc2c(N3CCNCC3)nccn12.Cl`, the inhibition constant (Ki) in assay [1] was determined as 1800 nM; in assay [4], 240 nM; in [5] it was 2400 nM; in assay [6], 2300 nM. The Relative potency in assay [2] is 11. For the same compound, the “Blood glucose, percent of control” value in the assay with Mus musculus [3] stood at 32%.
As for `CCCc1cnc2c(N3CCNCC3)nccn12.Cl`, the Ki came out at 2650 nM in assay [1], 480 nM in [4], 7790 nM in assay [5] and 1390 nM in assay [6]. The Relative potency in assay [2] stood at 4. For the same compound, the “Blood glucose, percent of control” value with Mus musculus [3] was found to be 59%.
For orientation: inhibition means the percentage by which the read-out fell short of the control. With `CCc1cnc2c(N3CCNCC3)nccn12.Cl`, in assay [2], the Relative potency amounted to 4. For the same compound, the “Blood glucose, percent of control” value in the assay on Mus musculus [3] came out at 54%. In addition, the values for the inhibition constant (Ki) in assay [4], in assay [5] and in assay [6] were 530 nM, 5000 nM and 3240 nM, respectively. In addition, the inhibition in assay [7] was 30%.
Turning to `CN1CCN(c2nccn3c(Br)cnc23)CC1`, the “Blood glucose, percent of control” value in the assay on Mus musculus [3] stood at 98%. In addition, the values for the Ki in assay [4] and in assay [5] were 1350 nM and 6300 nM, respectively. Besides, in assay [7], the inhibition worked out at 4%.
For the compound `Brc1cnc(N2CCNCC2)c2nccn12`, the Ki in assay [1] was 1490 nM; in assay [4], 182 nM; in assay [5] it was 170 nM; in assay [6] it was 520 nM. Moreover, in the assay on Mus musculus [3], the “Blood glucose, percent of control” value is on record as 87%.
As to `C1=CN2CCN=C2C(N2CCNCC2)=N1.O=C(O)C/C=C\CC(=O)O`, the “Blood glucose, percent of control” value in the assay on Mus musculus [3] was determined as 71%. In [4], this compound showed a Ki of 870 nM. In [7], this compound returned an inhibition of 15%.
Regarding `Brc1cnc(N2CCNCC2)c2ncc(Br)n12`, the Control entry in the assay with Mus musculus [8] is “inactive”. The values for the Ki in assay [4] and in assay [5] were 11900 nM and 630 nM, respectively.
Consider `Cc1cnc(N2CCNCC2)c2ncc(C)n12.Cl`, for which the “Blood glucose, percent of control” value in the assay on Mus musculus [3] is recorded as 72%. The values for the Ki in [4] and in assay [5] were 340 nM and 400 nM, respectively.
For the compound `Cc1cnc(N2CCNCC2)c2nccn12.Cl`, the inhibition constant Ki was 2600 nM in [1], 140 nM in assay [4], 360 nM in assay [5] and 820 nM in [6]. This compound also gave a Relative potency in assay [2] of 17. In addition, the “Blood glucose, percent of control” value in the assay with Mus musculus [3] turned out to be 52%.
In the case of `Cc1cn2ccnc(N3CCNCC3)c2n1.Cl`, in [2], the Relative potency is 32. Moreover, in the assay on Mus musculus [3], the “Blood glucose, percent of control” value was determined as 28%. Further, the Ki is 51 nM in [4] and 310 nM in assay [5].
For the compound `Cl.Clc1cnc2c(N3CCNCC3)nccn12`, the Ki in [1] amounted to 2780 nM. Also, in the assay on Mus musculus [3], the “Blood glucose, percent of control” value worked out at 66%.
`Cl.Cl.Clc1cn2ccnc2c(N2CCNCC2)n1` registered a Ki in assay [9] of 250 nM. This compound also yielded a Relative potency in assay [2] greater than 5. Further, the “Blood glucose, percent of control” value in the assay on Mus musculus [3] is listed as 36%.
In the case of `CC1CN=C2C(N3CCNCC3)=NC=CN21.O=C(O)C/C=C\CC(=O)O` (stereo not given), the “Blood glucose, percent of control” value in the assay on Mus musculus [3] is given as 88%. This compound registered an inhibition constant Ki in assay [4] of 1600 nM. In assay [7], this compound returned an inhibition of 12%.
Turning to `CC(C)c1cnc2c(N3CCNCC3)nccn12.Cl`, the inhibitory constant (Ki) in assay [1] is 5430 nM; in assay [4], 370 nM; in assay [5], 2990 nM; in assay [6], 2010 nM. The compound also came in with a Relative potency in assay [2] of 3. Besides, the “Blood glucose, percent of control” value in the assay with Mus musculus [3] worked out at 60%.
In turn, `Cc1cnc(N2CCN(C)CC2)c2nccn12` had a Relative potency in [2] of 6. For the same compound, the “Blood glucose, percent of control” value in the assay on Mus musculus [3] was determined as 51%. Besides, the results for the Ki in assay [4] and in [5] were 81 nM and 2800 nM, respectively. The same compound returned an inhibition in assay [7] of 45%.
Regarding `c1cn2ccnc2c(N2CCNCC2)n1`, the Ki in assay [1] was found to be 3100 nM; in [5], 400 nM; in assay [6], 1700 nM. For the same compound, the Relative potency in assay [2] stood at 76.
As for `CN1CCN(c2ncc(Br)n3ccnc23)CC1`, the “Blood glucose, percent of control” value in the assay with Mus musculus [3] was found to be 100%. The Ki turned out to be 270 nM in [4] and 500 nM in assay [5]. In assay [7], this compound yielded an inhibition of 22%.
Consider `CN1CCN(c2nccn3ccnc23)CC1`, for which the values for the inhibition constant (Ki) result in assay [10] and in assay [4] were “Not Active” and 1020 nM, respectively. In assay [2], this compound showed a Relative potency of 19. Besides, in the assay on Mus musculus [3], the “Blood glucose, percent of control” value amounted to 62%.
With `Cc1cn2c(C)cnc2c(N2CCNCC2)n1.Cl`, the inhibition constant Ki in assay [1] was 300 nM; in assay [4], 620 nM; in assay [5], 150 nM; in assay [6], 250 nM. Further, the Relative potency in assay [2] came to 6. Also, in the assay with Mus musculus [3], the “Blood glucose, percent of control” value came to 47%.
On to `Cc1cn2ccnc2c(N2CCNCC2)n1.Cl`, for which the Ki in assay [1] stood at 500 nM; in assay [4], 190 nM; in assay [5] it was 220 nM; in assay [6], 280 nM. Also, the “Blood glucose, percent of control” value in the assay on Mus musculus [3] was determined as 61%.
Regarding `Cl.FCCc1cnc2c(N3CCNCC3)nccn12`, the Relative potency in [2] worked out at 8. The “Blood glucose, percent of control” value with Mus musculus [3] was determined as 56%.
